Measured values pooled from the literature.
Target: Serine/threonine-protein kinase VRK1 (VRK1, Homo sapiens, UniProt Q99986)
Residues used in one study (Q99986 1-396): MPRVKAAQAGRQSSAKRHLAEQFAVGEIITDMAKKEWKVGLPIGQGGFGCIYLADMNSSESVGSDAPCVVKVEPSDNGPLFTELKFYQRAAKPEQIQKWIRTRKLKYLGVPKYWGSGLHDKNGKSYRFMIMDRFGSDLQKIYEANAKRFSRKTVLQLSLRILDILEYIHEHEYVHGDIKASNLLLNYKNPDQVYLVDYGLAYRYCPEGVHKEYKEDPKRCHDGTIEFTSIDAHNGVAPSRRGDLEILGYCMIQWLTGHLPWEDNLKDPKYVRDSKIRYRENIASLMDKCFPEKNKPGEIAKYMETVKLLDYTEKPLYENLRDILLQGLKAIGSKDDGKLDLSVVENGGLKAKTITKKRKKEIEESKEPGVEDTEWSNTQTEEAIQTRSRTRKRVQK

The ΔTm of `Cn1c2c(Cl)c(Cl)ccc2c2cn[nH]c(=O)c21` is reported as 0 °C (thermal stability, DSF; 10 µM).
The inhibition of `CN1CC(Oc2cnc(C#N)cc2-c2ccn3nc(NC(=O)C4CC4)cc3c2)C1` is reported as -1% (enzyme activity, inhibitor; 1 µM).
The remaining activity of `O=C(Nc1cnn(-c2csc(C(=O)NC3COC3)c2)c1)Nc1c(F)cccc1Cl` is reported as 91.9% (enzyme activity, inhibitor; 5 µM).
For `COc1cc(Cl)c(C(=O)N[C@@H](CN[C@H]2CC[C@@H](N)CC2)Cc2ccc(C#N)cc2)cc1-c1ccc(CN[C@H](C)c2ccc(C)cc2)o1`, the remaining activity was 93% (enzyme activity, inhibitor; 1 µM).
`CC(C)(C)c1nc(-c2cccc(NS(=O)(=O)c3c(F)cccc3F)c2F)c(-c2ccnc(N)n2)s1` gave a remaining activity of 77% (enzyme activity, inhibitor, radiometric; 1 µM).
`O=C1Nc2ccc(Cl)cc2C1=Cc1cc(Cl)c(O)c(Cl)c1` has a remaining signal of 80.6% (cell-free assay; 0.5 µM).
With `CC(C)(C)c1nc2c(s1)c1nc(N)ncc1c1ccc(NS(=O)(=O)c3c(F)cccc3F)c(F)c12` the remaining activity was 82% (enzyme activity, inhibitor, radiometric; 1 µM).
With `N#CC1c2c([nH]c3c(Cl)c(Cl)ccc23)C(=O)NC12CCCCC2` (racemic) the ΔTm was 0.1 °C (thermal stability, DSF; 10 µM).
The remaining activity of `O=C(Nc1cnn(-c2csc(C(=O)NC3COC3)c2)c1)Nc1ccccc1Cl` is reported as 109% (enzyme activity, inhibitor; 5 µM).
The ΔTm of `CN1CCC2(CC1)NC(=O)c1c(c3ccc(Cl)c(Cl)c3n1C)C2C#N` (racemic) is reported as 0 °C (thermal stability, DSF; 10 µM).
The remaining activity of `CC(C)(O)[C@H]1CC[C@H](Nc2ccc3ncc(-c4cccc(C(F)(F)F)c4)n3n2)CC1` is reported as 74.9% (enzyme activity, inhibitor; 1 µM).
